# What was measured:
# [1] = tested on: Rattus norvegicus; assay: Effect on in vivo accumulation of dopamine(DA) was measured in rat limbic system at 48(Micromol/kg) dose; assay type: functional
# In short: (§1)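 Non-reserpinized rats got the test drug sc in the neck (5 mL/kg) 60 min before death, and NSD 1015 (573 µmol/kg ip) 30 min before death. After decapitation, the limbic system was dissected on ice, frozen and homogenized in 0.1 M perchloric acid with α-methyl-DOPA internal standard. DA was measured by ion-pair reversed-phase HPLC with electrochemical detection. Data are mean ± SEM (controls n=17-19, treated 3-7), analysed by ANOVA/Dunnett.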
# [2] = tested on: Rattus norvegicus; assay: Effect on in vivo accumulation of DOPA was measured in rat limbic system at 48(Micromol/kg) dose; assay type: functional
# In short: (§2)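 Rats not pretreated with reserpine received test drug (hydrochloride or hydrobromide salt) sc in the neck region 60 min before death. NSD 1015 decarboxylase inhibitor (100 mg/kg, i.e., 573 μmol/kg, ip) was given 30 min before decapitation. Brain was dissected on ice. Tissue was homogenized in 0.1 M perchloric acid with α-methyl-DOPA internal standard. Analytes were quantified by ion-pair reversed-phase HPLC-electrochemical detection. Values are means ± SEM, n = 3-7 per treated group.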
# [3] = tested on: Rattus norvegicus; assay: Effect on in vivo accumulation of […] was measured in rat corpus striatum at 48(Micromol/kg) dose; assay type: functional; in short: as §2
# [4] = tested on: Rattus norvegicus; assay: Effect on in vivo accumulation of 5-HTP was measured in rat corpus striatum at 48(umol/kg) dose; assay type: functional; in short: as §2
# [5] = tested on: Rattus norvegicus; assay: Effect on in vivo accumulation of 5-HTP was measured in rat limbic system at 48(Micromol/kg) dose; assay type: functional; in short: as §2
# [6] = tested on: Rattus norvegicus; assay: Effect on in vivo accumulation of DOPA was measured in rat corpus striatum at 48(Micromol/kg) dose; assay type: functional; in short: as §2
# [7] = biological target: T1, 5-hydroxytryptamine receptor 1A (Rattus norvegicus, UniProt P19327); assay: (§3) In vitro Inhibitory activity tested at 5-hydroxytryptamine 1A receptor binding site in rat; assay type: functional
# T1 sequence (P19327 whole entry): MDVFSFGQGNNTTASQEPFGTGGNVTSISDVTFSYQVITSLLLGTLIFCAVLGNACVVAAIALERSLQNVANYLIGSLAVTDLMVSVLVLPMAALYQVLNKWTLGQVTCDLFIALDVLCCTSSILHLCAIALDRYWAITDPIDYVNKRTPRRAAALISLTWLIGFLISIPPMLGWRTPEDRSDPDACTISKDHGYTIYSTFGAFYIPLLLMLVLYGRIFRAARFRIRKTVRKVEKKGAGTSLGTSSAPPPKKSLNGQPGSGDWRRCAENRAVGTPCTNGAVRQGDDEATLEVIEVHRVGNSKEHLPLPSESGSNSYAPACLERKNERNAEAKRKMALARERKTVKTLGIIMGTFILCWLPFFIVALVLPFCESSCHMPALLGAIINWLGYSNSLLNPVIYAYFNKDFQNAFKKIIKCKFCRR
# In short: (§4)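 Competition binding used rat brain membranes washed in 50 mM Tris-HCl pH 7.4, preincubated 10 min at 37 °C to remove 5-HT, and used at 10 mg wet tissue/mL. Assay: 1 nM [3H]-8-OH-DPAT, 3 mM CaCl2, 100 µM pargyline, 15 min at 37 °C, then filtration on PEI-treated filters. Nonspecific binding was set with 10 µM 5-HT. IC50 came from four-parameter logistic regression, mean ± SEM of N experiments.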
# [8] = tested on: Rattus norvegicus; assay: Effect on in vivo accumulation of dopamine(DA) was measured in rat limbic system at 50(Micromol/kg) dose; assay type: functional; in short: as §1
# [9] = tested on: Rattus norvegicus; assay: Effect on in vivo accumulation of DOPA was measured in rat limbic system at 50(Micromol/kg) dose; assay type: functional; in short: as §2
# [10] = tested on: Rattus norvegicus; assay: Effect on in vivo accumulation of […] was measured in rat corpus striatum at 50(Micromol/kg) dose; assay type: functional; in short: as §2
# [11] = tested on: Rattus norvegicus; assay: Effect on in vivo accumulation of 5-HTP was measured in rat corpus striatum at 50(umol/kg) dose; assay type: functional; in short: as §2
# [12] = tested on: Rattus norvegicus; assay: Effect on in vivo accumulation of 5-HTP was measured in rat limbic system at 50(Micromol/kg) dose; assay type: functional; in short: as §2
# [13] = tested on: Rattus norvegicus; assay: Effect on in vivo accumulation of DOPA was measured in rat corpus striatum at 50(Micromol/kg) dose; assay type: functional; in short: as §2
# [14] = tested on: Rattus norvegicus; assay: Effect on in vivo accumulation of […] was measured in rat corpus striatum at 66(Micromol/kg) dose; assay type: functional; in short: as §2
# [15] = tested on: Rattus norvegicus; assay: Effect on in vivo accumulation of dopamine(DA) was measured in rat limbic system at 66(Micromol/kg) dose; assay type: functional; in short: as §1
# [16] = tested on: Rattus norvegicus; assay: Effect on in vivo accumulation of DOPA was measured in rat limbic system at 66(Micromol/kg) dose; assay type: functional; in short: as §2
# [17] = tested on: Rattus norvegicus; assay: Effect on in vivo accumulation of 5-HTP was measured in rat corpus striatum at 66(umol/kg) dose; assay type: functional; in short: as §2
# [18] = tested on: Rattus norvegicus; assay: Effect on in vivo accumulation of 5-HTP was measured in rat limbic system at 66(Micromol/kg) dose; assay type: functional; in short: as §2
# [19] = tested on: Rattus norvegicus; assay: Effect on in vivo accumulation of DOPA was measured in rat corpus striatum at 66(Micromol/kg) dose; assay type: functional; in short: as §2
# [20] = tested on: Rattus norvegicus; assay: Effect on in vivo accumulation of […] was measured in rat corpus striatum at 59(Micromol/kg) dose; assay type: functional; in short: as §2
# [21] = tested on: Rattus norvegicus; assay: Effect on in vivo accumulation of dopamine(DA) was measured in rat limbic system at 59(Micromol/kg) dose; assay type: functional; in short: as §1
# [22] = tested on: Rattus norvegicus; assay: Effect on in vivo accumulation of DOPA was measured in rat limbic system at 59(Micromol/kg) dose; assay type: functional; in short: as §2
# [23] = tested on: Rattus norvegicus; assay: Effect on in vivo accumulation of 5-HTP was measured in rat corpus striatum at 59(umol/kg) dose; assay type: functional; in short: as §2
# [24] = tested on: Rattus norvegicus; assay: Effect on in vivo accumulation of 5-HTP was measured in rat limbic system at 59(Micromol/kg) dose; assay type: functional; in short: as §2
# [25] = tested on: Rattus norvegicus; assay: Effect on in vivo accumulation of DOPA was measured in rat corpus striatum at 59(Micromol/kg) dose; assay type: functional; in short: as §2
# [26] = biological target: T1, 5-hydroxytryptamine receptor 1A; assay: as §3; in short: as §4
# [27] = biological target: T1, 5-hydroxytryptamine receptor 1A; assay: Inhibitory activity tested in vitro at 5-hydroxytryptamine 1A receptor binding site in rat; in short: as §4
# [28] = tested on: Rattus norvegicus; assay: Effect on in vivo accumulation of dopamine(DA) was measured in rat limbic system at 5.9 (umol/kg) dose; assay type: functional; in short: as §1
# [29] = tested on: Rattus norvegicus; assay: Effect on in vivo accumulation of DOPA was measured in rat limbic system at 5.9 (umol/kg) dose; assay type: functional; in short: as §2
# [30] = tested on: Rattus norvegicus; assay: Effect on in vivo accumulation of […] was measured in rat corpus striatum at 5.9 (umol/kg) dose; assay type: functional; in short: as §2
# [31] = tested on: Rattus norvegicus; assay: Effect on in vivo accumulation of 5-HTP was measured in rat corpus striatum at 5.9(umol/kg) dose; assay type: functional; in short: as §2
# [32] = tested on: Rattus norvegicus; assay: Effect on in vivo accumulation of 5-HTP was measured in rat limbic system at 5.9 (umol/kg) dose; assay type: functional; in short: as §2
# [33] = tested on: Rattus norvegicus; assay: Effect on in vivo accumulation of DOPA was measured in rat corpus striatum at 5.9 (umol/kg) dose; assay type: functional; in short: as §2
smiles,measurement,setting,value
CCCN(CCC)[C@H]1Cc2c(cccc2OC)C[C@@H]1C (racemic),Activity,[1],1225 ng/g
same,Activity,[2],389 ng/g
same,Activity,[3],5833 ng/g
same,Activity,[4],<61.3 ng/g
same,Activity,[5],145 ng/g
same,Activity,[6],979 ng/g
CCCN(CCC)[C@H]1Cc2c(O)cccc2C[C@H]1C (racemic) [listing 1 of 2 here],IC50,[7],0.774 µM
same,Activity,[8],<678 ng/g
same,Activity,[9],436 ng/g
same,Activity,[10],<2935 ng/g
same,Activity,[11],<57.8 ng/g
same,Activity,[12],138 ng/g
same,Activity,[13],1059 ng/g
CCCN(CCC)[C@H]1Cc2c(cccc2OC)C[C@H]1C (racemic),Activity,[1],1342 ng/g
same,Activity,[2],414 ng/g
same,Activity,[3],6465 ng/g
same,Activity,[4],88.8 ng/g
same,Activity,[5],141 ng/g
same,Activity,[6],1078 ng/g
CCCN(CCC)[C@H]1Cc2c(O)cccc2CC1(C)C (racemic),Activity,[1],1125 ng/g
same,Activity,[2],362 ng/g
same,Activity,[3],5417 ng/g
same,Activity,[4],90 ng/g
same,Activity,[5],158 ng/g
same,Activity,[6],982 ng/g
COc1cccc2c1C[C@H](N)[C@@H](C)C2 (racemic),Activity,[14],<6863 ng/g
same,Activity,[15],1243 ng/g
same,Activity,[16],356 ng/g
same,Activity,[17],90.2 ng/g
same,Activity,[18],<106 ng/g
same,Activity,[19],<823 ng/g
CCCN[C@H]1Cc2c(O)cccc2C[C@@H]1C (racemic),Activity,[20],5877 ng/g
same,Activity,[21],1215 ng/g
same,Activity,[22],400 ng/g
same,Activity,[23],101 ng/g
same,Activity,[24],155 ng/g
same,Activity,[25],1047 ng/g
CCCN[C@H]1Cc2c(O)cccc2C[C@H]1C (racemic),Activity,[20],4530 ng/g
same,Activity,[21],1058 ng/g
same,Activity,[22],<283 ng/g
same,Activity,[23],69 ng/g
same,Activity,[24],<98.1 ng/g
same,Activity,[25],<633 ng/g
CCCN(CCC)[C@H]1Cc2c(O)cccc2C[C@H]1C (racemic) [listing 2 of 2 here],IC50,[26],0.774 µM
CCCN(CCC)[C@H]1Cc2c(O)cccc2C[C@@H]1C (racemic; form 1),IC50,[26],0.129 µM
CCCN(CCC)[C@H]1Cc2c(O)cccc2C[C@@H]1C (racemic; form 2),IC50,[26],0.129 µM
same,Activity,[8],<775 ng/g
same,Activity,[9],348 ng/g
same,Activity,[10],<3871 ng/g
same,Activity,[11],<27.1 ng/g
same,Activity,[12],<79.3 ng/g
same,Activity,[13],792 ng/g
CCCN(CCC)[C@H]1Cc2c(O)cccc2C[C@H]1C (stereo in doubt; (+)),IC50,[27],2.42 µM
CCCN(CCC)[C@H]1Cc2c(O)cccc2C[C@@H]1C (stereo in doubt; (+)),IC50,[27],0.0605 µM
CCCN[C@H]1Cc2c(O)cccc2C[C@@H]1C (stereo in doubt; (+)-9),Activity,[20],4249 ng/g
same,Activity,[21],1030 ng/g
same,Activity,[22],426 ng/g
same,Activity,[23],<67.4 ng/g
same,Activity,[24],125 ng/g
same,Activity,[25],957 ng/g
CCCN[C@H]1Cc2c(O)cccc2C[C@H]1C (stereo in doubt; (+)-13),Activity,[20],5133 ng/g
same,Activity,[28],1292 ng/g
same,Activity,[21],1186 ng/g
same,Activity,[29],365 ng/g
same,Activity,[22],<271 ng/g
same,Activity,[30],5924 ng/g
same,Activity,[31],104 ng/g
same,Activity,[23],101 ng/g
same,Activity,[32],131 ng/g
same,Activity,[24],140 ng/g
same,Activity,[33],1013 ng/g
same,Activity,[25],<525 ng/g
CCCN(CCC)[C@H]1Cc2c(O)cccc2C[C@H]1C (stereo in doubt; (+)-15),IC50,[27],2.42 µM
same,Activity,[8],<609 ng/g
same,Activity,[9],<507 ng/g
same,Activity,[10],<2758 ng/g
same,Activity,[11],115 ng/g
same,Activity,[12],197 ng/g
same,Activity,[13],1157 ng/g
CCCN(CCC)[C@H]1Cc2c(O)cccc2C[C@H]1C (stereo in doubt; (-)),IC50,[27],0.486 µM
CCCN(CCC)[C@H]1Cc2c(O)cccc2C[C@@H]1C (stereo in doubt; (-)),IC50,[27],1.68 µM
CCCN[C@H]1Cc2c(O)cccc2C[C@@H]1C (stereo in doubt; (-)-9),Activity,[20],5588 ng/g
same,Activity,[21],975 ng/g
same,Activity,[22],<340 ng/g
same,Activity,[23],105 ng/g
same,Activity,[24],169 ng/g
same,Activity,[25],978 ng/g
CCCN[C@H]1Cc2c(O)cccc2C[C@H]1C (stereo in doubt; (-)-13),Activity,[20],5365 ng/g
same,Activity,[21],1148 ng/g
same,Activity,[22],365 ng/g
same,Activity,[23],103 ng/g
same,Activity,[24],151 ng/g
same,Activity,[25],932 ng/g

# Source: ChEMBL document CHEMBL1124127, “Central dopaminergic and 5-hydroxytryptaminergic effects of C3-methylated derivatives of 8-hydroxy-2-(di-n-propylamino)tetralin” (J Med Chem, 1988)
